Measured values published in ChEMBL document CHEMBL4837219, “Chemical modification of NSC12 leads to a specific FGF-trap with antitumor activity in multiple myeloma” (Eur J Med Chem, 2021).
Active and inactive are the calls of the source. The rule behind the calls is not given here.

What was measured:
KMS-11 [1] = experiment: Trapping activity at FGF in human KMS-11 cells assessed as inhibition of FGFR3 phosphorylation at 6 uM measured after 6 hrs by western blot analysis; format: cell-based
Procedure, shortened: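 KMS-11 cells treated for 6 h with compound at 6.0 µM, then lysed in NP-40 buffer containing orthovanadate and protease inhibitors. Phospho-FGFR3 detected by western blot with anti-phospho-Y724 antibody, using β-actin or α-tubulin as loading control. Result expressed as % inhibition of FGFR3 phosphorylation by densitometry.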

KMS-11 [2] = experiment: Antiproliferative activity against human KMS-11 cells assessed as reduction in cell viability incubated for 48 hrs by propidium iodide staining-based flow cytometric analysis; format: functional; details: KMS-11, 48 h
Procedure, shortened: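 KMS-11 cells (maintained in RPMI1640 with 10% heat-inactivated FBS and 2.0 mM glutamine) exposed to increasing concentrations of compound for 48 h. Viable PI-negative cells counted by flow cytometry using the analyzer's absolute counting function. IC50 is the concentration giving 50% inhibition of proliferation, taken as the mean of at least 2 experiments run in triplicate.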

[3] = target: T1, Estrogen receptor (Homo sapiens) (UniProt P03372); experiment: Displacement of [3H]estradiol from human full length recombinant ERalpha expressed in baculovirus-infected Sf9 cells at 5 uM incubated for 120 mins by radiometric scintillation counting analysis
T1 sequence (whole entry): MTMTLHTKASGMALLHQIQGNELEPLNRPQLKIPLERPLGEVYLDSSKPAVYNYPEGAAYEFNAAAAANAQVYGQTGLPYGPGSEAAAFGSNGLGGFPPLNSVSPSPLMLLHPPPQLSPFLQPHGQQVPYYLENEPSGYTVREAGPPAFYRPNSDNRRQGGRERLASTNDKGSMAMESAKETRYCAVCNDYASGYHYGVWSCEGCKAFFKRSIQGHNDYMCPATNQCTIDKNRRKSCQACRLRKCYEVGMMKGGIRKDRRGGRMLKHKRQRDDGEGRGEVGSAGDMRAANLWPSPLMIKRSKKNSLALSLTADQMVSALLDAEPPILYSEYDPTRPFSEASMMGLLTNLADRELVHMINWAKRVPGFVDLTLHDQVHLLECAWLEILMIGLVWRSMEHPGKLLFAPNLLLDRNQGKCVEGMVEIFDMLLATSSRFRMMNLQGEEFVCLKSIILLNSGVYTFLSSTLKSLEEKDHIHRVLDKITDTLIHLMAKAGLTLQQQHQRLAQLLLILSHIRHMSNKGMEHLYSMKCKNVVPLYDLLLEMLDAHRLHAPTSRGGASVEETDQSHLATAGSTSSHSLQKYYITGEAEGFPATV
Procedure, shortened: (§1)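 Radioligand competition binding to human ERα or ERβ, run as an outsourced panel assay. Readout is % inhibition of specific [3H]estradiol binding at 5.0 and 50 µM compound. Run in duplicate, and the mean of the duplicates is reported.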

[4] = target: T1, Estrogen receptor (Homo sapiens); experiment: Displacement of [3H]estradiol from human full length recombinant ERalpha expressed in baculovirus-infected Sf9 cells at 50 uM incubated for 120 mins by radiometric scintillation counting analysis; procedure, shortened: as §1
[5] = target: Estrogen receptor beta (Homo sapiens) (UniProt Q92731); experiment: Displacement of [3H]estradiol from human full length recombinant ERbeta expressed in baculovirus-infected Sf9 cells at 5 uM incubated for 120 mins by radiometric scintillation counting analysis; procedure, shortened: as §1
Chain of Estrogen receptor beta (Homo sapiens) (Q92731 whole entry): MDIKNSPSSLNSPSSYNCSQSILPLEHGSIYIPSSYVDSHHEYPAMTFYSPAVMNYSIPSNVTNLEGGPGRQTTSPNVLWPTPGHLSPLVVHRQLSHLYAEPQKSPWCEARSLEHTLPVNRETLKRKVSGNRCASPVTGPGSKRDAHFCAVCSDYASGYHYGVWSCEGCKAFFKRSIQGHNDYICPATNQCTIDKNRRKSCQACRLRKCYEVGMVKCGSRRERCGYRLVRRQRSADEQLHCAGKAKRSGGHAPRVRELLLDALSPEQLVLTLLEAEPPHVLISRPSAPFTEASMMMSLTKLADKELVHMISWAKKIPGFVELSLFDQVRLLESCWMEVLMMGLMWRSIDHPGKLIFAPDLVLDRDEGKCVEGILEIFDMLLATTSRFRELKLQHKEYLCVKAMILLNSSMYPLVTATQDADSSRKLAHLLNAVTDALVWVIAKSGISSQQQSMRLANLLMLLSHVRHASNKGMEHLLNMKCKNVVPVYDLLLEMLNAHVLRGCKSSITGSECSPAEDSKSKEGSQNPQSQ

[6] = target: Estrogen receptor beta (Homo sapiens) (UniProt Q92731); experiment: Displacement of [3H]estradiol from human full length recombinant ERbeta expressed in baculovirus-infected Sf9 cells at 50 uM incubated for 120 mins by radiometric scintillation counting analysis; procedure, shortened: as §1
KMS-11 [7] = experiment: Antitumor activity against human KMS-11 cells xenografted in NOD-SCID mouse assessed as tumor growth inhibition at 7.5 mg/kg, ip administered every other day measured at day 17 post-tumor implantation by caliper analysis; format: functional, organism-based
Procedure, shortened: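 Female NOD/SCID mice, six to eight weeks old, injected s.c. with 5 × 10^6 KMS-11 cells in PBS. Once tumors were palpable (10 days), mice were randomized and given 7.5 mg/kg i.p. every other day, with DMSO as vehicle control; n = 5 per group. Tumor volume from caliper measurements, V = (D × d²)/2. Tumors excised and weighed at day 17.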

[8] = Total plasma concentration in NOD-SCID mouse at 7.5 mg/kg, ip measured after 90 mins by HPLC/MS/MS analysis; format: ADME, organism-based
Procedure, shortened: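 A single 7.5 mg/kg i.p. dose given to eight-week-old NOD/SCID mice (n = 4). Blood collected at 90 min. Plasma treated with acetonitrile containing internal standard (1:2) to precipitate protein, centrifuged, and the supernatant analyzed by C18 gradient HPLC-MS/MS in ESI-negative MRM mode. Calibration in spiked blank plasma, linear over 1–1000 nM, LOQ 1 nM. Values are mean ± SEM.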

[9] = target: Fibroblast growth factor 2 (Homo sapiens, UniProt P09038); experiment: Binding affinity to FGF2 (unknown origin) by sensor chip immobilization based surface plasmon resonance analysis
Chain of Fibroblast growth factor 2 (P09038 143-288 limits assumed): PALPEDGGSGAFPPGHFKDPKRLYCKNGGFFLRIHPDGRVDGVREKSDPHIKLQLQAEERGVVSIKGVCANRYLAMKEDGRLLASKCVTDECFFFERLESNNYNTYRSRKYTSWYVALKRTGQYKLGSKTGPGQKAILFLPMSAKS

OPM-2 [10] = experiment: Trapping activity at FGF in human OPM-2 cells assessed as inhibition of FGFR3 phosphorylation at 6 uM measured after 6 hrs by westernblot analysis; format: cell-based
Procedure, shortened: (§2)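 Cells cultured in RPMI1640 with 10% FBS and 2.0 mM glutamine, then treated 6 h with 6 µM compound. Washed in cold PBS and lysed in NP-40 buffer (20 mM Tris-HCl pH 8, 1 mM orthovanadate, protease inhibitors). Bradford used to normalize protein. Blots probed for phospho-FGFR3 (Y724), with β-actin or α-tubulin as loading control; percent inhibition read by densitometry.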

RPMI-8226 [11] = experiment: Trapping activity at FGF in human RPMI-8226 cells assessed as inhibition of FGFR3 phosphorylation at 6 uM measured after 6 hrs by westernblot analysis; format: cell-based; procedure, shortened: as §2
U-266 [12] = experiment: Trapping activity at FGF in human U-266 cells assessed as inhibition of FGFR3 phosphorylation at 6 uM measured after 6 hrs by westernblot analysis; format: cell-based; procedure, shortened: as §2
OPM-2 [13] = experiment: Antiproliferative activity against human OPM-2 cells assessed as reduction in cell viability incubated for 48 hrs by propidium iodide staining-based flow cytometric analysis; format: functional; details: OPM-2, 48 h
Procedure, shortened: (§3)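 Myeloma cells kept at low passage in RPMI1640 with 10% heat-inactivated FBS and 2.0 mM glutamine, Mycoplasma-tested, authenticated. Exposed to increasing concentrations of test compound for 48 h. Viable cells counted as propidium iodide-negative by flow cytometry with absolute counts. IC50 = concentration halving proliferation; mean of at least 2 experiments in triplicate.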

RPMI-8226 [14] = experiment: Antiproliferative activity against human RPMI-8226 cells assessed as reduction in cell viability incubated for 48 hrs by propidium iodide staining-based flow cytometric analysis; format: functional; details: RPMI-8226, 48 h; procedure, shortened: as §3
U-266 [15] = experiment: Antiproliferative activity against human U-266 cells assessed as reduction in cell viability incubated for 48 hrs by propidium iodide staining-based flow cytometric analysis; format: functional; details: U-266, 48 h; procedure, shortened: as §3

Compound	inhibition (KMS-11 [1])	further results
C[C@]12CC[C@H]3[C@@H](CC=C4C[C@@H](O)CC[C@@]43C)[C@@H]1CC[C@@H]2[C@@H](O)CCO	57%	
C[C@]12CC[C@H]3[C@@H](CC=C4C[C@@H](O[C@@H]5O[C@H](CO)[C@@H](O)[C@H](O)[C@H]5O)CC[C@@]43C)[C@@H]1CC[C@@H]2[C@H](O)CC(O)(C(F)(F)F)C(F)(F)F	inactive	
C[C@]12CC[C@H]3[C@@H](CC=C4C[C@@H](O)CC[C@@]43C)[C@@H]1CC[C@@H]2C(O)CC(O)c1ccccc1 (stereo in doubt; 11a)	49%	
C[C@]12CC[C@H]3[C@@H](CC=C4C[C@@H](OCCO)CC[C@@]43C)[C@@H]1CC[C@@H]2[C@@H](O)CC(O)(C(F)(F)F)C(F)(F)F	71%	
C[C@]12CC[C@H]3[C@@H](CC=C4C[C@@H](O)CC[C@@]43C)[C@@H]1CC[C@@H]2[C@H](O)CCO	inactive	
C[C@]12CC[C@H]3[C@@H](CC=C4CC(=NO)CC[C@@]43C)[C@@H]1CC[C@@H]2[C@@H](O)CC(O)(C(F)(F)F)C(F)(F)F	51%	
C[C@]12CC[C@H]3[C@@H](CC=C4C[C@@H](O)CC[C@@]43C)[C@@H]1CC[C@@H]2C(O)CC(O)c1ccccn1 (stereo in doubt; 14a)	26%	
C[C@]12CC[C@H]3[C@@H](CC=C4C[C@@H](O)CC[C@@]43C)[C@@H]1CC[C@@H]2[C@@H](O)CC(O)(C(F)(F)F)C(F)(F)F	81%	IC50 (KMS-11 [2]): 3.4 µM; inhibition [3]: 60.8%; inhibition [4]: 83.3%; inhibition [5]: 74.9%; inhibition [6]: 91.9%; Activity (KMS-11 [7]): Active; concentration at 1.5 h [8]: 360 nM
C[C@]12CC[C@H]3[C@@H](CC=C4C/C(=N\O)CC[C@@]43C)[C@@H]1CC[C@@H]2[C@H](O)CC(O)(C(F)(F)F)C(F)(F)F	80%	
C[C@]12CC[C@H]3[C@@H](CC=C4C[C@@H](O)CC[C@@]43C)[C@@H]1CC[C@@H]2[C@@H](O)CC(=O)O	41%	
C[C@]12CC[C@H]3[C@@H](CC=C4C[C@@H](O)CC[C@@]43C)[C@@H]1CC[C@@H]2C(O)CC(O)c1ccccn1 (stereo in doubt; 14b)	34%	
C[C@]12CC[C@H]3[C@@H](CC=C4C/C(=N/O)CC[C@@]43C)[C@@H]1CC[C@@H]2[C@H](O)CC(O)(C(F)(F)F)C(F)(F)F	58%	
C[C@]12CC[C@H]3[C@@H](CC=C4C[C@@H](O)CC[C@@]43C)[C@@H]1CC[C@@H]2[C@H](O)CC(=O)O	80%	
C[C@]12CC[C@H]3[C@@H](CC=C4C[C@@H](O)CC[C@@]43C)[C@@H]1CC[C@@H]2C(O)CC(O)c1ccccc1 (stereo in doubt; 11c)	28%	
C[C@]12CC[C@H]3[C@@H](CC=C4C[C@@H](O[C@@H]5O[C@H](CO)[C@@H](O)[C@H](O)[C@H]5O)CC[C@@]43C)[C@@H]1CC[C@@H]2[C@@H](O)CC(O)(C(F)(F)F)C(F)(F)F	100%	IC50 (KMS-11 [2]): 4 µM
C[C@]12CC[C@H]3[C@@H](CC=C4C[C@@H](OC(=O)CN)CC[C@@]43C)[C@@H]1CC[C@@H]2[C@@H](O)CC(O)(C(F)(F)F)C(F)(F)F	93%	IC50 (KMS-11 [2]): 5.6 µM
C[C@]12CC[C@H]3[C@@H](CC=C4C[C@@H](OCCO)CC[C@@]43C)[C@@H]1CC[C@@H]2[C@H](O)CC(O)(C(F)(F)F)C(F)(F)F	85%	IC50 (KMS-11 [2]): 7.7 µM
C[C@]12CC[C@H]3[C@@H](CC=C4C[C@@H](O)CC[C@@]43C)[C@@H]1CC[C@@H]2C(O)CC(O)c1ccccc1 (stereo in doubt; 11b)	68%	
C[C@]12CC[C@H]3[C@@H](CC=C4C[C@@H](O)CC[C@@]43C)[C@@H]1CC[C@@H]2[C@H](O)CC(O)(C(F)(F)F)C(F)(F)F	inactive	concentration at 1.5 h [8]: 93.1 nM
CC(C)(O)C[C@@H](O)[C@H]1CC[C@H]2[C@@H]3CC=C4C[C@@H](O)CC[C@]4(C)[C@H]3CC[C@]12C	32%	
C[C@]12CC[C@H](O)C[C@@H]1CC[C@@H]1[C@@H]2CC[C@]2(C)[C@@H]([C@H](O)CC(O)(C(F)(F)F)C(F)(F)F)CC[C@@H]12	inactive	
C[C@]12CC[C@H]3[C@@H](CC=C4CC(=O)CC[C@@]43C)[C@@H]1CC[C@@H]2[C@@H](O)CC(O)(C(F)(F)F)C(F)(F)F	91%	IC50 (KMS-11 [2]): 3.4 µM
C[C@]12CC[C@H]3[C@@H](CC=C4CC(=O)CC[C@@]43C)[C@@H]1CC[C@@H]2[C@H](O)CC(O)(C(F)(F)F)C(F)(F)F	69%	
C[C@]12CCC(=O)C[C@@H]1CC[C@@H]1[C@@H]2CC[C@]2(C)[C@@H]([C@@H](O)CC(O)(C(F)(F)F)C(F)(F)F)CC[C@@H]12	82%	
C[C@]12CC[C@H]3[C@@H](CC=C4C[C@@H](O)CC[C@@]43C)[C@@H]1CC[C@@H]2[C@H](O)CC(N)=O	44%	
C[C@]12CCC(=O)C[C@@H]1CC[C@@H]1[C@@H]2CC[C@]2(C)[C@@H]([C@H](O)CC(O)(C(F)(F)F)C(F)(F)F)CC[C@@H]12	99%	IC50 (KMS-11 [2]): 2.4 µM; Kd [9]: 30.5 µM; Activity (OPM-2 [10]): Active; Activity (RPMI-8226 [11]): Active; Activity (U-266 [12]): Active; inhibition [3]: 0%; inhibition [4]: 0%; inhibition [5]: 4.3%; inhibition [6]: 17.6%; Activity (KMS-11 [7]): Active; concentration at 1.5 h [8]: 525 nM; IC50 (OPM-2 [13]): 6.6 µM; IC50 (RPMI-8226 [14]): 6.6 µM; IC50 (U-266 [15]): 5.4 µM
CC(C)(O)C[C@H](O)[C@H]1CC[C@H]2[C@@H]3CC=C4C[C@@H](O)CC[C@]4(C)[C@H]3CC[C@]12C	46%	
C[C@]12CC[C@H]3[C@@H](CC=C4C[C@@H](O)CC[C@@]43C)[C@@H]1CC[C@@H]2[C@@H](O)CC(N)=O	17%	
C[C@]12CC[C@H](O)C[C@@H]1CC[C@@H]1[C@@H]2CC[C@]2(C)[C@@H]([C@@H](O)CC(O)(C(F)(F)F)C(F)(F)F)CC[C@@H]12	89%	IC50 (KMS-11 [2]): 2.9 µM
